Data reported in ChEMBL document CHEMBL1154176, “Thiazolidinedione derivatives as PTP1B inhibitors with antihyperglycemic and antiobesity effects” (Bioorg Med Chem Lett, 2009).
The source made the active and inactive calls. The calls are words filed in the database; no cut-off is given here.

How the values were obtained:
[1] = molecular target: T1, Tyrosine-protein phosphatase non-receptor type 1 (Homo sapiens, UniProt P18031); test: Inhibition of PTP1B
T1 sequence (P18031 whole entry): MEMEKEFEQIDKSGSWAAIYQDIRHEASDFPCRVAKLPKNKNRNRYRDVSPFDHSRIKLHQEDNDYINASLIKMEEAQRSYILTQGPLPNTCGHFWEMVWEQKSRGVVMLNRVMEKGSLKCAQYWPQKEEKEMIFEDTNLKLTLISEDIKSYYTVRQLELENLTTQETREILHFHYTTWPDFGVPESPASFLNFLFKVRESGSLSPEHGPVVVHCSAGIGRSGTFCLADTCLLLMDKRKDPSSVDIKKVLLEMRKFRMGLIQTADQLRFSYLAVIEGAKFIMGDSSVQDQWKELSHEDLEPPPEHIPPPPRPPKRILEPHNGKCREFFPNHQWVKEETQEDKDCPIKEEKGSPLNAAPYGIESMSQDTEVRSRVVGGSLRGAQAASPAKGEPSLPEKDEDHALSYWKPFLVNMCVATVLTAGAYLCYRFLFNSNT

Mus musculus [2] = test: Antiobesity activity in high fat diet-induced obese C57BL/6J Jms Slc mouse model assessed as decrease in body weight gain per kilocalories of food intake at 143 mg/kg/day, po for 4 weeks administered with high fat diet; format: functional; set-up: scale not given: the % may be the effect or the level left
Procedure, shortened: (§1)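 Male C57BL/6J Jms Slc mice were acclimatized 1 wk on low-fat diet (10% kcal fat), then fed high-fat diet (45% kcal fat) ad libitum for 8 wk. They were split into groups of equal mean body weight and given HFD or HFD with drug mixed into the food (2.0 g/kg diet; DMSO plus 1% aqueous polyglycerol fatty acid ester) for 4 wk. Read-outs: weight gain and feed efficiency (weight gain/kcal ×100).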

Mus musculus [3] = test: Hypoglycemic activity in high fat diet-induced obese C57BL/6J Jms Slc mouse model assessed as reduction in fasting blood glucose level at 143 mg/kg/day, po for 4 weeks administered with high fat diet measured after 6 hrs of fasting; format: functional, organism-based
Procedure, shortened: (§2)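 After 8 wk of HFD and 4 wk of HFD with drug in the diet (2.0 g/kg diet), mice were fasted 6 h. Fasting blood glucose was taken at 0 min, glucose was then injected intraperitoneally, and tail blood was sampled at timed intervals up to 120 min.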

Mus musculus [4] = test: Antiobesity activity in high fat diet-induced obese C57BL/6J Jms Slc mouse model assessed as epididymal fat at 143 mg/kg/day, po for 4 weeks administered with high fat diet followed by 5 days recovery period on their own high fat diet with drug (Rvb= 1.87 +/- 0.08 g); format: functional
Procedure, shortened: (§3)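 Obesity was induced by HFD (45% kcal fat) for 8 wk, followed by 4 wk of HFD or HFD with drug in the diet (2.0 g/kg diet). After the glucose tolerance test, mice stayed on their diets for 5 d more and were fasted overnight. Epididymal and retroperitoneal fat pads were excised and weighed. Significance versus HFD by one-way ANOVA.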

[5] = molecular target: T2, Tyrosine-protein phosphatase non-receptor type 2 (Homo sapiens, UniProt P17706); test: Inhibition of TC-PTP
T2 sequence (P17706 whole entry): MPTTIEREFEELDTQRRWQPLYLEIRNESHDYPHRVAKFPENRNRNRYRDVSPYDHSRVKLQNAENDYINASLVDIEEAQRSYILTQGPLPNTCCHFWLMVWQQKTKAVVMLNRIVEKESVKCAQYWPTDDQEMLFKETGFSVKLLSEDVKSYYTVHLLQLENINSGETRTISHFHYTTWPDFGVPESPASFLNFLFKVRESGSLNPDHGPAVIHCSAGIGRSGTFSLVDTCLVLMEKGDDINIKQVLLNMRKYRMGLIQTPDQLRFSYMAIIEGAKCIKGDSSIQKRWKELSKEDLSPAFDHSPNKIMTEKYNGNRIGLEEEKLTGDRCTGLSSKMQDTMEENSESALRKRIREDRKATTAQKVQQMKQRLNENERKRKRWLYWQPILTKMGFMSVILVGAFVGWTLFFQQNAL
Procedure, shortened: (§4)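 Phosphatase activity was measured as p-nitrophenyl phosphate hydrolysis (2 mM pNPP in the reaction) over a range of inhibitor concentrations to derive IC50. Conditions were identical for all enzymes except enzyme level: PTP1B 40 nM, E. coli-expressed SHP-1 catalytic domain 100 nM, E. coli-expressed YPTP1 15 nM, LAR-D1 and TC-PTP 33 units/mL. Ki was calculated as IC50 = Ki(1+[S]/KM). Mean ± SD of two or more experiments.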

Mus musculus [6] = test: Antiobesity activity in high fat diet-induced obese C57BL/6J Jms Slc mouse model assessed as body weight gain at 143 mg/kg/day, po for 4 weeks administered with high fat diet (Rvb= 4.88 +/- 0.46 g); format: functional; procedure, shortened: as §1
Mus musculus [7] = test: Hypoglycemic activity in high fat diet-induced obese C57BL/6J Jms Slc mouse model at 143 mg/kg/day, po for 4 weeks administered with high fat diet by glucose tolerance test; format: functional, organism-based; procedure, shortened: as §2
[8] = Selectivity for PTP1B over membrane proximal catalytic domain of LAR
Mus musculus [9] = test: Hypoglycemic activity in high fat diet-induced obese C57BL/6J Jms Slc mouse model assessed as non-esterified free fatty acid level at 143 mg/kg/day, po for 4 weeks administered with high fat diet followed by 5 days recovery period on their own high fat diet with drug (Rvb= 0.71 +/- 0.22 mM); format: functional
Procedure, shortened: (§5)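 HFD-obese mice (8 wk HFD) received HFD with drug in the diet (2.0 g/kg diet) for 4 wk, then continued 5 d on their diets. After an overnight fast and anesthesia, blood was taken by cardiac puncture. Serum triglyceride and total cholesterol were measured by enzymatic kits, and NEFA by a half-micro test kit. Mean ± SD, n = 8/group; one-way ANOVA.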

Mus musculus [10] = test: Hypoglycemic activity in high fat diet-induced obese C57BL/6J Jms Slc mouse model assessed as triglyceride level at 143 mg/kg/day, po for 4 weeks administered with high fat diet followed by 5 days recovery period on their own high fat diet with drug (Rvb= 124 +/- 16 mg/dL); format: functional; procedure, shortened: as §5
Mus musculus [11] = test: Antiobesity activity in high fat diet-induced obese C57BL/6J Jms Slc mouse model assessed as retroperitoneal fat at 143 mg/kg/day, po for 4 weeks administered with high fat diet followed by 5 days recovery period on their own high fat diet with drug (Rvb= 0.69 +/- 0.06 g); format: functional; procedure, shortened: as §3
[12] = Inhibition of yeast PTP1; set-up: species or system Saccharomyces cerevisiae; procedure, shortened: as §4
Mus musculus [13] = test: Hypoglycemic activity in high fat diet-induced obese C57BL/6J Jms Slc mouse model assessed as total cholesterol level at 143 mg/kg/day, po for 4 weeks administered with high fat diet followed by 5 days recovery period on their own high fat diet with drug (Rvb= 152 +/- 6 mg/dL); format: functional; procedure, shortened: as §5
[14] = Selectivity for PTP1B over yeast PTP1
[15] = molecular target: Receptor-type tyrosine-protein phosphatase F (Homo sapiens, UniProt P10586); test: Inhibition of membrane proximal catalytic domain of LAR; procedure, shortened: as §4
[16] = Inhibition of Yersinia YOP
Procedure, shortened: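 Purchased YOP enzyme at 50 units (manufacturer's definition)/mL, with p-nitrophenyl phosphate substrate at 2 mM in the reaction mixture. pNPP hydrolase activity was measured across a range of inhibitor concentrations to derive IC50. Ki was obtained from IC50 = Ki(1 + [S]/KM). Values are mean and SD of two or more experiments.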

[17] = molecular target: Tyrosine-protein phosphatase non-receptor type 6 (Homo sapiens, UniProt P29350); test: Inhibition of SHP1 catalytic domain expressed in Escherichia coli; procedure, shortened: as §4
[18] = Selectivity for PTP1B over TC-PTP

Chain of Tyrosine-protein phosphatase non-receptor type 6 (P29350 whole entry, the tested form may be a part): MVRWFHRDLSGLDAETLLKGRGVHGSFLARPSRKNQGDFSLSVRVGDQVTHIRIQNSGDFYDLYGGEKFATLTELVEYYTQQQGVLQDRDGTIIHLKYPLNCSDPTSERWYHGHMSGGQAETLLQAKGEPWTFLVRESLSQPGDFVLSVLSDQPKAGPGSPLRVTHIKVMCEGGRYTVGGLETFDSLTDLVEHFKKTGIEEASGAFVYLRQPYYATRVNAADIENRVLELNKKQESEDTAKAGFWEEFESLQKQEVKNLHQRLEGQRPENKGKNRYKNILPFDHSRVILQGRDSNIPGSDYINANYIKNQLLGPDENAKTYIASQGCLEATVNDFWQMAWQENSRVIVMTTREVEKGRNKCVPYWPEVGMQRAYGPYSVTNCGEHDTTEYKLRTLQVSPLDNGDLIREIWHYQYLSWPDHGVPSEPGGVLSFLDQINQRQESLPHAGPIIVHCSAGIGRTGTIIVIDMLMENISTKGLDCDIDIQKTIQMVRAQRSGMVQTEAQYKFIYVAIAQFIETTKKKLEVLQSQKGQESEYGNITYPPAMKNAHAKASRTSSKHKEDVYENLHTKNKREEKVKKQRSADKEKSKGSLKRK
Chain of Receptor-type tyrosine-protein phosphatase F (P10586 whole entry, the tested form may be a part): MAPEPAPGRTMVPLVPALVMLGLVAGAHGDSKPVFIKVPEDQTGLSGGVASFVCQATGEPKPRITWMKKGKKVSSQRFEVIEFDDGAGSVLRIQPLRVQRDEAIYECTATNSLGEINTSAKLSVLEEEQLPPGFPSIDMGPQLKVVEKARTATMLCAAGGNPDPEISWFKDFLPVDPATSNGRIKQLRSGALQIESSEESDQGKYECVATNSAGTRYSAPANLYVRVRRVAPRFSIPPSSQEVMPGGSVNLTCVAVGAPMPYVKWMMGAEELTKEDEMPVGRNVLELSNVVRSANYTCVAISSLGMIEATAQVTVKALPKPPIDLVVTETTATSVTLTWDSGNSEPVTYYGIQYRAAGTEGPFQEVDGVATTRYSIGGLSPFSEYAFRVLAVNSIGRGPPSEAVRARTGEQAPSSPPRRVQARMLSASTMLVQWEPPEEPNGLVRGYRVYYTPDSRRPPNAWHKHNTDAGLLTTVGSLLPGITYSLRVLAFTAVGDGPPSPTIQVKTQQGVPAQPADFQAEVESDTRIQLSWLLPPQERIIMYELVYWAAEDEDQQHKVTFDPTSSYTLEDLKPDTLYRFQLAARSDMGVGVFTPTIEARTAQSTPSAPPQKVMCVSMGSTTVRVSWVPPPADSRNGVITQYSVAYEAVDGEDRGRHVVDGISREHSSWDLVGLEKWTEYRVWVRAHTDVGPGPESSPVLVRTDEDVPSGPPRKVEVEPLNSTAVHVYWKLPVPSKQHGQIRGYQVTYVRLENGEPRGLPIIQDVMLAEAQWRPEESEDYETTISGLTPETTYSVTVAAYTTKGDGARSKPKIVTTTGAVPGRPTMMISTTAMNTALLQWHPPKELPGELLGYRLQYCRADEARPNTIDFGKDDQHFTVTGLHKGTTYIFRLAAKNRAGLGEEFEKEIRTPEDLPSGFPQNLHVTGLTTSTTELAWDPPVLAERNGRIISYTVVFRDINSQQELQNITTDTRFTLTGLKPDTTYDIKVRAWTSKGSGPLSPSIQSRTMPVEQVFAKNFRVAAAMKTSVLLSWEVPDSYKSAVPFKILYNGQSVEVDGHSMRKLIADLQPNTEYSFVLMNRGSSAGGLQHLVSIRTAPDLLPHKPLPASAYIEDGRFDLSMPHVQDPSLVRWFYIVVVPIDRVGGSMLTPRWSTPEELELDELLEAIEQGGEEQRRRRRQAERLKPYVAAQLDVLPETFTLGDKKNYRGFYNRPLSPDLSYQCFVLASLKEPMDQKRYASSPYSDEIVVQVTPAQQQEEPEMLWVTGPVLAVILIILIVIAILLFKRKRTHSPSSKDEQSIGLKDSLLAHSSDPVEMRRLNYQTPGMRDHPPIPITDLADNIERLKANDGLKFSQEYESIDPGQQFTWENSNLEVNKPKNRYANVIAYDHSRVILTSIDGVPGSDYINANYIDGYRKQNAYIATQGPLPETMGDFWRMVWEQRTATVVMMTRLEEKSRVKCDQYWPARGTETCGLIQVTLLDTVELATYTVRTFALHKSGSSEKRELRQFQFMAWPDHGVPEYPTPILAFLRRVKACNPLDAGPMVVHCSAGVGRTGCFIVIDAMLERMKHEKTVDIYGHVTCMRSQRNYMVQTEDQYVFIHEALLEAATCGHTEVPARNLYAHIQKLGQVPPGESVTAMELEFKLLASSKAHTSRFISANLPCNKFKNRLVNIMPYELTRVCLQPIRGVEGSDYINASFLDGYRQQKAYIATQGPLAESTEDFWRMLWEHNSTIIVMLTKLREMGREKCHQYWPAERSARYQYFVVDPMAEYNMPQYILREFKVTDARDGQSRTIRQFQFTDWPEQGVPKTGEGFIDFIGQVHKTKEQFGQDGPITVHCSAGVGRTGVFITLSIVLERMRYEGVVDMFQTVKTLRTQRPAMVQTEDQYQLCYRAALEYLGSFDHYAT

O=C1NC(=O)/C(=C/c2cc(Br)ccc2OCc2ccc(F)cc2)S1
IC50 [1]: 23 µM

O=C1NC(=O)/C(=C/c2cc(F)ccc2OCc2ccc(C(F)(F)F)cc2)S1
IC50 [1]: 15 µM

O=C1NC(=O)/C(=C/c2ccc(OCc3ccccc3)cc2)S1
IC50 [1]: 64 µM

O=C1NC(=O)/C(=C/c2cc(Br)ccc2OCc2cc(C(F)(F)F)cc(C(F)(F)F)c2)S1
Activity (Mus musculus [2]): 0.68% | Activity (Mus musculus [3]): inactive | IC50 [1]: 5 µM | Ki [1]: 2.1 µM | Activity (Mus musculus [4]): 1.27 g | IC50 [5]: 16 µM | Ki [5]: 4.5 µM | Activity (Mus musculus [6]): 2.16 g | Activity (Mus musculus [7]): Active | fold change (FC) [8]: > 20 | Activity (Mus musculus [9]): 0.22 mM | Activity (Mus musculus [10]): 78 mg/dL | Activity (Mus musculus [11]): 0.42 g | IC50 [12]: 18 µM | Ki [12]: 7.7 µM | Activity (Mus musculus [13]): 125 mg/dL | fold change (FC) [14]: 3.7 | IC50 [15]: > 100 µM | IC50 [16]: 6 µM | IC50 [17]: 5.8 µM | Ki [17]: 2.2 µM | fold change (FC) [18]: 2.2

O=C1NC(=O)/C(=C/c2ccc(OCc3ccccc3)c(-c3ccccc3)c2)S1
IC50 [1]: 9 µM

O=C1NC(=O)/C(=C/c2ccc(OCc3ccc(F)cc3)cc2)S1
IC50 [1]: 68 µM

O=C1NC(=O)/C(=C/c2cc(F)ccc2OCc2cc(C(F)(F)F)cc(C(F)(F)F)c2)S1
IC50 [1]: 8 µM

Cc1c(C)c2c(c(C)c1O)CCC(C)(COc1ccc(CC3SC(=O)NC3=O)cc1)O2 (stereo unspecified) [TROGLITAZONE]
IC50 [1]: 55 µM

O=C1NC(=O)/C(=C/c2ccc(OCc3ccc(C(F)(F)F)cc3)c(Br)c2)S1
IC50 [1]: 5 µM

O=C1NC(=O)/C(=C/c2ccc(OCc3ccc(C(F)(F)F)cc3)cc2)S1
IC50 [1]: 14 µM

O=C1NC(=O)/C(=C/c2ccc(OCc3ccc(F)cc3)c(Br)c2)S1
IC50 [1]: 11 µM

O=C1NC(=O)/C(=C/c2ccc(OCc3ccc(C(F)(F)F)cc3)c(-c3ccccc3)c2)S1
IC50 [1]: 6 µM

O=C1NC(=O)/C(=C/c2ccc(OCc3ccccc3)c(Br)c2)S1
IC50 [1]: 15 µM

O=C1NC(=O)/C(=C/c2cc(-c3ccccc3)ccc2OCc2ccccc2)S1
IC50 [1]: 16 µM

CCc1ccc(CCOc2ccc(CC3SC(=O)NC3=O)cc2)nc1 (stereo unspecified) [PIOGLITAZONE]
IC50 [1]: 220 µM

O=C1NC(=O)/C(=C/c2cc(Br)ccc2OCc2ccc(C(F)(F)F)cc2)S1
IC50 [1]: 8 µM

O=C1NC(=O)/C(=C/c2cc(Br)ccc2OCc2cccc(C(F)(F)F)c2)S1
IC50 [1]: 8 µM

CN(CCOc1ccc(CC2SC(=O)NC2=O)cc1)c1ccccn1 (stereo unspecified) [ROSIGLITAZONE]
IC50 [1]: 400 µM

O=C1NC(=O)/C(=C/c2cc(Br)ccc2OCc2ccccc2)S1
IC50 [1]: 9 µM

O=C1NC(=O)/C(=C/c2cc(Br)ccc2OCc2ccccc2C(F)(F)F)S1
IC50 [1]: 8 µM
